Screens deposited in PubChem BioAssay by several laboratories.
Shown are actives, neighbours in structure and some others; about 2.3% of the full set was active somewhere.
PfHsp90 yeast 2: growth inhibition of yeast expressing Plasmodium Hsp90; S. cerevisiae expressing PfHsp90, BacTiter-Glo ATP, 48 h; yeast lacking PDR1 and PDR3 efflux regulators; inhibition, % at 9.4 µM; hit rate 0.32% among 310,000;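 active means every replicate shows inhibition above about 80%, whatever the replicate mean, limit read from the data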
PAX8 inh HTS: inhibitors of PAX8 transcriptional activity in RMG-I cells; RMG-I TPO-luciferase reporter, SteadyGlo, 24 h; inhibition, % at 12.6 µM; hit rate 1.2% among 360,000; AID 652154;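 active means mean replicate inhibition at least 60% with every replicate also reaching 60%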;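 further: luciferase light reporting Pax8 driven TPO promoter activity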
HIV Env fusion: inhibitors of HIV Env-mediated cell fusion; hit rate 1.1% among 360,000; inhibition, % at 12.3 µM; HeLa-JRFL Env/CEM21 cell fusion, luciferase;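 active means mean replicate inhibition score of at least 50 and every replicate individually at or above 50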
Rtt109 HAT inh: inhibitors of Candida albicans Rtt109/Vps75 histone acetyltransferase | Q5AAJ8 | purified Rtt109/Vps75, ThioGlo CoA-SH fluorescence, 4 h | inhibition, % at 34.9 µM | hit rate 0.16% among 330,000;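 active means inhibition of at least 50% in every replicate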
Target sequence (Q5AAJ8 whole entry, looked up): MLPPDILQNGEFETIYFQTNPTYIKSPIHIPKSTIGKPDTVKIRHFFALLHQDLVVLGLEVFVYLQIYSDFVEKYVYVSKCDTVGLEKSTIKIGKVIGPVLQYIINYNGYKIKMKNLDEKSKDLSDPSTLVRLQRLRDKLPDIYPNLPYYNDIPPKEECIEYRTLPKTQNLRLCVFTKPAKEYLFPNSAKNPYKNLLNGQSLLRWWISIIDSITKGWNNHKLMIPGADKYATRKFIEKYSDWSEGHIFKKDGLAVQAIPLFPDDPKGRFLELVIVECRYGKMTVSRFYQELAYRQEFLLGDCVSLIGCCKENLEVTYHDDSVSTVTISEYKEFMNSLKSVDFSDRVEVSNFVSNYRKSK
Arrestin-AP2 inh: blocks beta-arrestin peptide binding to AP2 adaptin | AID 504490 | FITC-arrestin peptide / GST-AP2 beads, flow cytometry; AP2 beta2 appendage carries R879A mutation | hit rate 0.31% among 340,000 | inhibition, % at 10 µM;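 active means inhibition above a set limit, near 3 SD of compounds lacking own fluorescence, cut at about 54% in these data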
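System: GST-AP2 R879A glutathione beads. Medium: PBS with 0.05% Tween 20 and 0.1% BSA. Also added: FITC-arrestin peptide, 50 nM. Incubation: 12 min plus 1 h, RT. Measured by: high-throughput flow cytometry of beads, ex 488, em 535 nm. Evaluation: percent drop in bead-associated FITC signal.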
N-glyco inh: N-linked glycosylation inhibition | hit rate 0.23% among 360,000 | reporter increase, % at 12.5 µM | D54 ERlucT glycosylation luciferase reporter, 24 h; percent of 100 nM tunicamycin response;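 active means mean luciferase reporter signal, scaled so untreated is 0 and the glycosylation-blocking control 100, at or above a set limit in every replicate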;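 further: luciferase carries N-glycosylation sites so blocking glycosylation raises the light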
A number is an active result; n = inactive; x = not tested or not shown; ! = not active in a repeat.

SMILES	PfHsp90 yeast 2	PAX8 inh HTS	HIV Env fusion	Rtt109 HAT inh	Arrestin-AP2 inh	N-glyco inh
COc1ccc(OC)c(NC(=O)Nc2ccc(O)c3ccccc23)c1	108	n	n	n	n	n
COc1ccc(N/C=C/C(=O)c2ccc(OC)c(OC)c2)cc1	n	n	n	n	n	n
CN1c2ccccc2C(C)(C)C12C=Nc1c(cc(N3CCOCC3)c3ccccc13)O2 (centres undefined)	n	72	n	n	n	n
O=C(C[C@@H]1C[C@H]2c3cc(NC(=O)Nc4ccc(C(F)(F)F)cc4)ccc3O[C@H]2[C@H](CO)O1)NCc1ccc(Cl)cc1	x	94	n	x	x	x
O=C(C[C@H]1CC[C@@H]2[C@H](COC[C@@H](O)CN2Cc2ccc3c(c2)OCO3)O1)Nc1ccc(-c2ccccc2)cc1	x	n	n	x	x	x
COc1ccccc1CNC(=O)C[C@@H]1C[C@@H]2c3cc(NC(=O)NC4CCCC4)ccc3O[C@@H]2[C@H](CO)O1	x	n	n	x	x	x
CN(Cc1cccs1)c1ncnc2sccc12	n	x	70	n	n	n
O=C(NN=Cc1c(O)ccc2ccccc12)c1ccc2c(c1)OCO2	n	n	n	n	n	n
COc1ccc(-c2n(Cc3ccccc3)c3ccccc3[n+]2Cc2ccccc2)cc1	n	89	70	n	x	n
O=C(/C=C/c1cc(Br)ccc1O)c1ccco1	101	n	n	n	n	n
COc1cc(CC(=O)NC2CCCc3ccccc32)cc(OC)c1OC (centres undefined)	n	n	n	n	n	n
O=C(C[C@H]1CC[C@H]2[C@@H](COC[C@@H](O)CN2C(=O)c2ccncc2)O1)NCc1cccc(F)c1	x	n	n	x	x	x
COCC#Cc1ccc2c(c1)O[C@H](CN(C)C(=O)C1CC1)[C@H](C)CN([C@H](C)CO)S2(=O)=O	x	x	n	x	x	x
O=C(C[C@@H]1C[C@@H]2c3cc(NS(=O)(=O)c4ccc(F)cc4)ccc3O[C@@H]2[C@@H](CO)O1)NCc1ccc(-c2ccccc2)cc1	x	87	n	x	x	x
O=C(C[C@@H]1CC[C@@H]2[C@H](COC[C@@H](O)CN2Cc2ccc(Oc3ccccc3)cc2)O1)N1CCc2ccccc2C1	x	n	n	x	x	x
Oc1ccc(Cc2ccccc2)c2cccnc12	x	87	x	x	x	n
Cc1noc(C)c1NC(=O)Nc1ccc2c(c1)C(=O)N(C)[C@H]1CC[C@@H](CC(=O)NCc3ccc(Cl)cc3)O[C@H]1CO2	x	n	n	x	x	x
COc1ccc(S(=O)(=O)N(C(=O)c2ccncc2)c2ccc(OC(=O)c3ccncc3)cc2)cc1	91	n	n	n	n	n
O=C(C[C@H]1CC[C@@H](NC(=O)C2CC2)[C@H](CO)O1)NCc1ccncc1	x	n	n	x	x	x
CC[C@@]1(C(=O)OC)N[C@H](CN(C)C(=O)Nc2ccc(OC)cc2)[C@@H]2C(=O)N(Cc3ccccc3)C(=O)[C@@H]21	n	n	70	n	n	n
CCN(CC)CCCNC1=C(Cl)C(=O)c2ccccc2C1=O	x	70	n	n	n	n
COCC#Cc1cnc2c(c1)C(=O)N([C@@H](C)CO)C[C@H](C)[C@H](CN(C)C(=O)c1ccc(F)cc1)O2	x	x	n	x	x	x
Cc1ccc(S(=O)(=O)N(C)C[C@H]2OCc3cnnn3CCCC(=O)N([C@@H](C)CO)C[C@H]2C)cc1	x	62!	n	x	x	n
Cc1cccc(OCC(=O)Nc2ccc3c(c2)nc(CCN2CCN(c4ccccn4)CC2)n3C)c1	n	71	n	n	n	n
COc1ccc(-c2nc(NC(=O)C3CCN(c4nc5ccccc5o4)CC3)sc2C)cc1	x	n	66.8	n	n	n
SMILES	PfHsp90 yeast 2	PAX8 inh HTS	HIV Env fusion	Rtt109 HAT inh	Arrestin-AP2 inh	N-glyco inh
O=C(Cc1ccccn1)N[C@@H]1CC[C@@H](CCn2cc(-c3ccc(F)cc3)nn2)O[C@H]1CO	x	n	x	x	x	x
CCN1CCN(Cc2ccc(NC(=O)c3ccc(C)c(NC(=O)C(=O)c4c[nH]c5ccccc45)c3)cc2C(F)(F)F)CC1	n	101	n	n	n	n
C[C@@H]1CN([C@H](C)CO)C(=O)c2cc(NC(=O)NC3CCCCC3)ccc2O[C@H]1CN(C)C(=O)Nc1ccc2c(c1)OCO2	x	n	n	x	x	x
Nc1ccc(S(=O)(=O)c2ccccc2)nc1	n	n	n	n	n	n
C[C@@H]1CN([C@@H](C)CO)C(=O)c2cc(NS(=O)(=O)c3cccs3)ccc2O[C@@H](C)CCCCO[C@@H]1CN(C)Cc1ccccc1	x	n	n	x	x	x
C[C@H]1CCCCO[C@H](CN(C)Cc2ccc(Cl)c(Cl)c2)[C@@H](C)CN([C@@H](C)CO)C(=O)c2cc(NS(=O)(=O)c3ccccc3)ccc2O1	x	n	x	x	x	x
O=C(Cc1ccccn1)N[C@H]1CC[C@@H](CCn2cc(-c3ccccc3)nn2)O[C@H]1CO	x	n	n	x	x	x
